Bioassay records from PubChem.
An excerpt weighted towards active compounds, which were near 2.9% of everything screened.
CDK5 p35 inh = inhibitors of human CDK5/p35 kinase; Q00535+Q15078; Recombinant CDK5/p35, ADP-Glo luminescence, 60 min; inhibition, % at 10 µM; 0.01% of 330,000 active; AID 488839;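 active = highest replicate inhibition of at least 50% and at least 75% of replicates reaching 50%; inconclusive = only one of the two criteria met; inactive = both criteria failed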;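 note: plate controls were DMSO neutral control for no effect and GW8510 at 10 µM for full effect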
Target sequence (Q00535 whole entry, looked up): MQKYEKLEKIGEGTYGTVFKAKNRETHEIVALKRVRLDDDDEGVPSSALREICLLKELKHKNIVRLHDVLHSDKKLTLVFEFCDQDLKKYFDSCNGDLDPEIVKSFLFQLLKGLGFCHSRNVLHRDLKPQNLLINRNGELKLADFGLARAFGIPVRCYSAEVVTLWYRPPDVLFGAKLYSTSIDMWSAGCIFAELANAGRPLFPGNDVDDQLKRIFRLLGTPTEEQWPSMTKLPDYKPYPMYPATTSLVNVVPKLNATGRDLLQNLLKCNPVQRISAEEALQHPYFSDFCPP
Target sequence (Q15078 whole entry, looked up): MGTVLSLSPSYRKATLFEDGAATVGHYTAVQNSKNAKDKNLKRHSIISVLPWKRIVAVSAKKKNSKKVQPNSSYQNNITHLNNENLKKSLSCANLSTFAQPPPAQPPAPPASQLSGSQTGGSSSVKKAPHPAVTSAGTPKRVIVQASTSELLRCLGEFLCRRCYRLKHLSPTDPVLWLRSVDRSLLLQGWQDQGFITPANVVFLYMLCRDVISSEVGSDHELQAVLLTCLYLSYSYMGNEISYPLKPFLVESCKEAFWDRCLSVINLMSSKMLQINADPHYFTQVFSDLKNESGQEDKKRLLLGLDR
Env fusion inh = HIV envelope-mediated fusion inhibition; HeLa-JRFL Env/CEM21 cell fusion, luciferase; inhibition, % at 12.3 µM; 1.1% of 360,000 active; AID 651610;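 active = mean replicate inhibition score of at least 50 and every replicate individually at or above 50; inconclusive = only one of the two criteria met; inactive = mean below 50 and not all replicates reaching 50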;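 note: 0% = plate neutral controls and 100% = maraviroc near 300 nM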
dFosB activator = mouse delta FosB homodimer activation | activation, % at 25 µM | purified delta FosB, TAMRA-CDK5 oligo fluorescence polarization; percent of positive-control signal above neutral wells | 0.99% of 340,000 active;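 active = mean activation above about 17%, with every replicate also reaching it, limit read from the data, passing the limit was not always enough; inconclusive = only one of the two conditions met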
GSIS activator = primary screen for activators of insulin secretion dependent on glucose, INS-1E cells, GLuc reporter luminescence | 0.61% of 370,000 active | activation, % at 16.6 µM | INS-1E GLuc reporter insulin secretion, 2-3 h | AID 743287;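 active = lowest replicate activation of at least 40%, so every replicate reaches that level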;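 note: 0% = median of neutral control wells and 100% = median of IBMX positive control wells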
PAX8 inh HTS = PAX8 transcriptional activity inhibition | AID 652154 | 1.2% of 360,000 active | RMG-I TPO-luciferase reporter, SteadyGlo, 24 h | inhibition, % at 12.6 µM;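 active = mean replicate inhibition at least 60% with every replicate also reaching 60%; inconclusive = only one of the two criteria is met; inactive = mean below 60% and not all replicates reaching 60%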;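 note: luciferase light reporting Pax8 driven TPO promoter activity; plate controls were median of neutral control wells for no effect and mitoxantrone controls for full effect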
Cneo AK release = Cryptococcus neoformans lysis via adenylate kinase release. 0.2% of 360,000 active. lysis activity, % at 15 µM. C. neoformans lysis, adenylate kinase release luminescence, 4 h; normalised: neutral wells 0, clomiphene wells 100. AID 651654;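 active = mean lysis activity across replicates of at least 80%, whatever share of replicates individually reach that level; inactive = mean lysis activity below 80%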
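Assay system: C. neoformans cells. Amount: yeast cell density of 5 × 10^6 cells/mL. Technique: AK luminescence. Buffer or medium: YPD. Times: static 4 h at 37 °C with compound, 1 h detection. Dosing: single-point compound dose. Read-out: lysis from increased AK signal.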
An asterisk follows results filed as active; u = inconclusive; x = no result given; [ ] = another dose, or the depositor's remark.

SMILES	CDK5 p35 inh	Env fusion inh	dFosB activator	GSIS activator	PAX8 inh HTS	Cneo AK release
O=C(COc1ccccc1-c1ccccc1)N/N=C/c1cccc2ccccc12	-2	x	-7	x	x	0
C[C@H](CO)N1C[C@H](C)[C@H](CN(C)Cc2ccc(Cl)c(Cl)c2)OCCCC[C@H](C)Oc2ccc(NC(=O)Nc3ccc(C(F)(F)F)cc3)cc2C1=O	x	u	x	25	88*	-1
CNC1=C(N(C(C)=O)c2ccc(Br)cc2)C(=O)c2ccccc2C1=O	-1	x	-12	-29	105*	x
C[C@H](CO)N1C[C@H](C)[C@H](CN(C)Cc2ccc(-c3ccccc3)cc2)Oc2ccc(NC(=O)Cc3ccccc3)cc2CC1=O	x	-34[16.7 µM]	x	-8	66*	0
FC(F)(F)c1nc(-c2ccncc2)ncc1-c1nnnn1-c1ccccc1	0	-18	-5	x	x	x
O=C(Nc1ccccc1)Nc1cc(Cl)cc(Cl)c1	-1	x	-2	x	x	-3
Cc1nn(Cc2ccc([N+](=O)[O-])cc2)c(=O)n1N(C)c1ncc(C(F)(F)F)cc1Cl	0	63*	-2	x	8	-1
CC(C)CCNC(=O)C(c1ccncc1)N(Cc1cccs1)C(=O)Cn1nnc(-c2ccc(F)cc2)n1 (stereo not given)	0	33	-18	x	80*	0
COc1ccc(-c2sc3ccccc3c2-c2ccc(OCCN(C)C)cc2)cc1	1	16	25*	25	100*	21
C[C@H](CO)N1C[C@H](C)[C@H](CN(C)C(=O)Nc2ccccc2)Oc2ccc(NS(C)(=O)=O)cc2CC1=O	x	x	x	3	-16	-1
COc1ccc(NC(=O)Nc2ccc3c(c2)C(=O)N([C@@H](C)CO)C[C@H](C)[C@@H](CN(C)C(=O)Nc2ccc(OC)cc2)O3)cc1	x	6[16.7 µM]	x	-2	7	-1
COc1ccc(OC)c(-c2nnc3n2N=C(c2ccc(OC(F)F)c(OCC4CC4)c2)CS3)c1	4	-12	-6	-1	44	0
Cc1ccccc1CN(c1ccc(C(=O)Nc2ccccc2C(=O)NCc2ccco2)cc1)S(C)(=O)=O	0	61*	-9	-23	x	3
CN(C)CCCNC(=O)C[C@@H]1CC[C@@H]2[C@H](COC[C@@H](O)CN2CC2CCCC2)O1	x	-11[16.7 µM]	x	-8	-2	1
O=C1C=CC(=O)c2c(O)c(N3CCN(CCOCCO)CC3)c(Br)c(O)c21	5	61*	-13	x	97*	x
COCCN(C(=O)COC(=O)/C=C/c1ccc(C(F)(F)F)cc1)c1c(N)n(Cc2ccccc2)c(=O)[nH]c1=O	-1	-19	6	32	6	-5
CCOC(=O)c1cnc2ccc(C(=O)OC)cc2c1Nc1ccc(C(=O)O)cc1	-1	-20	-2	19	104*	x
C[C@@H]1CN([C@H](C)CO)C(=O)c2cc(C3=CCCC3)cnc2O[C@@H]1CN(C)Cc1ccc(C(=O)O)cc1	x	-12[16.7 µM]	x	-2	19	-1
COc1ccc(CN(C)C[C@H]2Oc3ccc(NC(=O)NC4CCCCC4)cc3CC(=O)N([C@H](C)CO)C[C@H]2C)cc1	x	-37[16.7 µM]	x	-21	8	0
O=C(Cc1cccs1)N/N=C/C=C/c1ccccc1	-4	-16	-9	5	107*	1
Cc1ccc2cc(C#N)c(NCCNC(=O)C3CC3)nc2c1C	0	113*	8	x	18	3
COc1ccc(NC(=O)Nc2ccc3c(c2)C(=O)N([C@H](C)CO)C[C@H](C)[C@H](CN(C)Cc2ccc(C(F)(F)F)cc2)OCCCC[C@@H](C)O3)cc1	x	-108[16.7 µM]	x	-17	50	-1
C[C@@H]1CN([C@H](C)CO)C(=O)c2cc(NC(=O)Nc3ccc(C(F)(F)F)cc3)ccc2O[C@@H](C)CCCCO[C@@H]1CN(C)Cc1ccncc1	x	14[16.7 µM]	x	4	93*	10
O=C(NCc1ccccc1)c1onc(CSc2ccc(F)cc2)c1C(=O)NCc1ccccc1	1	-4	-19	-12	3	8
Cc1ccc(S(=O)(=O)Nc2ccc3c(c2)C(=O)N([C@@H](C)CO)C[C@@H](C)[C@H](CN(C)C(=O)CCCN(C)C)OCCCC[C@@H](C)O3)cc1	x	7[16.7 µM]	x	16	5	3
SMILES	CDK5 p35 inh	Env fusion inh	dFosB activator	GSIS activator	PAX8 inh HTS	Cneo AK release
C[C@@H]1CN(C)C(=O)c2cc(NS(C)(=O)=O)ccc2O[C@H]1CN(C)S(C)(=O)=O	x	x	x	-8	x	x
O=C(Nc1ccc2c(c1)OCO2)c1cc2ncc(Br)cn2n1	-3	x	28*	0	x	0
COc1ccc(S(=O)(=O)Nc2ccc3c(c2)C(=O)N([C@@H](C)CO)C[C@@H](C)[C@@H](CN(C)Cc2ccc(C(F)(F)F)cc2)OCCCC[C@H](C)O3)cc1	x	14[16.7 µM]	x	-9	28	7
F[B-](F)(F)COc1ccccc1	2	-87	-10	88*	-23	1
C[C@@H]1CN([C@H](C)CO)C(=O)c2cc(NC(=O)Nc3cccc4ccccc34)ccc2O[C@H]1CN(C)Cc1ccc(-c2ccccc2)cc1	x	x	x	8	x	27
O=C(Nc1ccn(CCCN(CCCn2ccc(NC(=O)OCc3ccccc3)nc2=O)CCc2cc3ccccc3[nH]2)c(=O)n1)OCc1ccccc1	1	15	83*	-25	u	1
C[C@@H]1CN([C@H](C)CO)C(=O)c2cc(NC(=O)c3ccncc3)ccc2O[C@@H](C)CCCCO[C@H]1CN(C)C(=O)c1ccccc1	x	15[16.7 µM]	x	6	13	x
C[C@@H]1CN([C@@H](C)CO)C(=O)c2cc(C#CC3CC3)cnc2O[C@@H]1CN(C)Cc1ccccc1C(=O)O	x	-1[16.7 µM]	x	-1	x	2
O=[N+]([O-])c1ccc(O)c(-c2cc(C(F)(F)F)nc(-c3ccccc3)n2)c1	-1	60*	1	-3	107*	-1
CC(C)Cc1nnc(NC(=O)CCS(=O)(=O)c2ccc(Cl)cc2)s1	0	11	15	x	71*	1
Cc1cc[n+](C(C)C(=O)c2ccc(-c3ccccc3)cc2)cc1 (stereo not given)	1	10	-8	-57	69*	x
CCN(CC)C(=O)[C@H]1C[C@@H]2[C@H](C[C@@H](c3ccccc3)[C@H]1C)N(c1ccc(F)cc1)C(=O)N2CCCOc1ccccc1	x	-29	x	-35	-3	x
C[C@@H]1CN([C@@H](C)CO)C(=O)c2cc(Br)cnc2O[C@@H]1CN(C)CC1CCOCC1	x	-80[16.7 µM]	x	17	-21	2
CC1CCN(CCc2nc3cc(NC(=O)COc4ccc(Cl)cc4)ccc3n2C)CC1	-1	10	-9	-5	75*	-5
Cc1cc(C)c(CSc2nnnn2-c2ccc(C(=O)O)cc2)c(C)c1	1	-13	-1	89*	15	x
COc1cccc(N(C(=O)Cc2cccs2)C(C(=O)NC2CCCC2)c2ccncc2)c1 (stereo not given)	1	-27	-14	-1	1	-5
Cc1nn(C(C)(C)C)c(C)c1/C=N/OC(=O)Nc1ccc(Cl)c(Cl)c1	0	65*	-7	x	1	-5
CCOC(=O)CCNC(=O)N1CCCC(C(=O)c2cccc(Cl)c2)C1 (stereo not given)	-2	6	1	2	-20	0
